For 27 molecules, Activity and MIC results are on record in ChEMBL document CHEMBL3600309, “Structure activity relationship study of burkholdine analogues toward simple antifungal agents” (2015).

Converted amounts (≈) assume the structure as drawn. The source made the active and inactive calls. No cut-off for these calls is given here. Some results are limits rather than exact numbers.

Common to all, as to type: functional
A short description of experiment [1]: Antifungal activity against Candida viswanathii NBRC10321 at 400 ug/ml after 24 hrs by twofold serial dilution method. The procedure, abridged:
(§1)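 Compounds were first screened at a single concentration of 400 against each fungus. MIC values were then determined only for selected compounds.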

The subject of experiment [2] is Saccharomyces cerevisiae. Briefly: Antifungal activity against Saccharomyces cerevisiae X2180-1A after 24 hrs by twofold serial dilution method. The procedure, abridged: as §1
Experiment [3] relates to Aspergillus oryzae. Briefly: Antifungal activity against Aspergillus oryzae 1-Murasaki-1 after 24 hrs by twofold serial dilution method. As to conditions: 1-Murasaki-1, 24 h. The gist of the method:
as §1

`CCCCCCCCCCCCNC(=O)[C@@H]1CC(=O)N[C@H](CO)C(=O)N[C@H](Cc2ccc(O)cc2)C(=O)N[C@H](CC(N)=O)C(=O)NCC(=O)N[C@@H](CC(N)=O)C(=O)N[C@H](CO)C(=O)N[C@H](CC(N)=O)C(=O)N1`: the result in experiment [1] was inactive.

Take `CCCCCCCCCCCCNC(=O)[C@H]1CC(=O)N[C@H](CO)C(=O)N[C@H](Cc2ccc(O)cc2)C(=O)N[C@H](CC(N)=O)C(=O)NCC(=O)N[C@@H](CC(N)=O)C(=O)N[C@H](CO)C(=O)N[C@H](CC(N)=O)C(=O)N1`: the MIC came out at 400 µg/mL (≈ 392 µM) in experiment [2] and 200 µg/mL (≈ 196 µM) in experiment [3]. The outcome in experiment [1] was inactive.

In the case of `CCCCCCCCCCCCNC(=O)[C@@H]1CC(=O)N[C@H](CO)C(=O)N[C@H](Cc2ccc(O)cc2)C(=O)N[C@H](CC(N)=O)C(=O)NCC(=O)N[C@H](CC(N)=O)C(=O)N[C@H](CO)C(=O)N[C@H](CC(N)=O)C(=O)N1`, the MIC is over 400 µg/mL in experiment [2] and 200 µg/mL (≈ 196 µM) in experiment [3]. In experiment [1], the outcome was inactive.

With `CCCCCCCCCCCCNC(=O)[C@H]1CC(=O)N[C@H](CO)C(=O)N[C@H](Cc2ccc(O)cc2)C(=O)N[C@H](CC(N)=O)C(=O)NCC(=O)N[C@@H](CC(N)=O)C(=O)N[C@@H](CO)C(=O)N[C@H](CC(N)=O)C(=O)N1`, the MIC in experiment [2] was over 400 µg/mL; in experiment [3], 200 µg/mL (≈ 196 µM). The result in experiment [1] was inactive.

As for `CCCCCCCCCCCCNC(=O)[C@@H]1CC(=O)N[C@H](CO)C(=O)N[C@H](Cc2ccc(O)cc2)C(=O)N[C@H](CC(N)=O)C(=O)NCC(=O)N[C@@H](CC(N)=O)C(=O)N[C@H](CO)C(=O)N[C@@H](CC(N)=O)C(=O)N1`, in experiment [1], the outcome was inactive.

As for `CCCCCCCCCCCCNC(=O)[C@@H]1CC(=O)N[C@H](CO)C(=O)N[C@H](Cc2ccc(O)cc2)C(=O)N[C@H](CC(N)=O)C(=O)NCC(=O)N[C@@H](CC(N)=O)C(=O)N[C@@H](CO)C(=O)N[C@@H](CC(N)=O)C(=O)N1`, the values for the MIC in experiment [2] and in experiment [3] were 25 µg/mL (≈ 24.5 µM) and 50 µg/mL (≈ 49.1 µM), respectively. Moreover, in experiment [1], the result was inactive.

With `CCCCCCCCCCCCNC(=O)[C@H]1CC(=O)N[C@H](CO)C(=O)N[C@H](Cc2ccc(O)cc2)C(=O)N[C@H](CC(N)=O)C(=O)NCC(=O)N[C@@H](CC(N)=O)C(=O)N[C@H](CO)C(=O)N[C@@H](CC(N)=O)C(=O)N1`, the result in experiment [1] was inactive.

In the case of `C[C@@H]1[C@H](O)[C@@H](C)/C=C/C=C/C=C/C=C/C=C/C=C/C=C/[C@H](O[C@@H]2O[C@H](C)[C@@H](O)[C@H](N)[C@@H]2O)C[C@@H]2O[C@](O)(C[C@@H](O)C[C@@H](O)[C@H](O)CC[C@@H](O)C[C@@H](O)CC(=O)O[C@H]1C)C[C@H](O)[C@H]2C(=O)O` [AMPHOTERICIN B], inhibition of growth in experiment [2] (MIC) required 1 µg/mL (≈ 1.08 µM).

`CCCCCCCCCCCCNC(=O)[C@H](CC(=O)N[C@H](CO)C(=O)N[C@H](Cc1ccc(O)cc1)C(=O)O)NC(=O)[C@H](CC(N)=O)NC(=O)[C@H](CO)NC(=O)[C@H](CC(N)=O)NC(=O)CNC(=O)[C@H](N)CC(N)=O`: the outcome in experiment [1] was inactive.

Consider `CCCCCCCCCCCCNC(=O)[C@H](CC(=O)N[C@H](CO)C(=O)N[C@H](Cc1ccc(O)cc1)C(=O)N[C@H](CC(N)=O)C(=O)NCC(=O)O)NC(=O)[C@H](CC(N)=O)NC(=O)[C@H](CO)NC(=O)[C@@H](N)CC(N)=O`, for which the result in experiment [1] was inactive.

On to `CCCCCCCCCCCCNC(=O)[C@H]1CC(=O)N[C@H](CO)C(=O)N[C@H](Cc2ccc(O)cc2)C(=O)N[C@H](CC(N)=O)C(=O)NCC(=O)N[C@@H](CC(N)=O)C(=O)N[C@@H](CO)C(=O)N[C@@H](CC(N)=O)C(=O)N1`, for which the MIC in experiment [2] and in experiment [3] was 50 µg/mL (≈ 49.1 µM) in each case. For the same molecule, the outcome in experiment [1] was inactive.

As to `CCCCCCCCCCCCNC(=O)[C@H]1CC(=O)N[C@H](CO)C(=O)N[C@H](Cc2ccc(O)cc2)C(=O)N[C@H](CC(N)=O)C(=O)NCC(=O)N[C@H](CC(N)=O)C(=O)N[C@@H](CO)C(=O)N[C@@H](CC(N)=O)C(=O)N1`, the outcome in experiment [1] was inactive.

Turning to `CCCCCCCCCCCCNC(=O)[C@@H]1CC(=O)N[C@H](CO)C(=O)N[C@H](Cc2ccc(O)cc2)C(=O)N[C@H](CC(N)=O)C(=O)NCC(=O)N[C@@H](CC(N)=O)C(=O)N[C@@H](CO)C(=O)N[C@H](CC(N)=O)C(=O)N1`, the outcome in experiment [1] was inactive.

Consider `CCCCCCCCCCCCNC(=O)[C@@H]1CC(=O)N[C@H](CO)C(=O)N[C@H](Cc2ccc(O)cc2)C(=O)N[C@H](CC(N)=O)C(=O)NCC(=O)N[C@H](CC(N)=O)C(=O)N[C@H](CO)C(=O)N[C@@H](CC(N)=O)C(=O)N1`, for which the outcome in experiment [1] was inactive.

Take `CCCCCCCCCCCCCCCCNC(=O)[C@@H]1CC(=O)N[C@H](CO)C(=O)N[C@H](Cc2ccc(O)cc2)C(=O)N[C@H](CC(N)=O)C(=O)NCC(=O)N[C@@H](CC(N)=O)C(=O)N[C@@H](CO)C(=O)N[C@@H](CC(N)=O)C(=O)N1`: the outcome in experiment [1] was inactive.

Take `CCCCCCCCNC(=O)[C@@H]1CC(=O)N[C@H](CO)C(=O)N[C@H](Cc2ccc(O)cc2)C(=O)N[C@H](CC(N)=O)C(=O)NCC(=O)N[C@@H](CC(N)=O)C(=O)N[C@@H](CO)C(=O)N[C@@H](CC(N)=O)C(=O)N1`: the outcome in experiment [1] was inactive.

Turning to `CCCCCCCCCCCCNC(=O)[C@@H]1CC(=O)N[C@H](CO)C(=O)N[C@H](Cc2ccc(O)cc2)C(=O)N[C@H](CC(N)=O)C(=O)NCC(=O)N[C@H](CC(N)=O)C(=O)N[C@@H](CO)C(=O)N[C@H](CC(N)=O)C(=O)N1`, the outcome in experiment [1] was inactive.

Take `CCCCCCCCCCCCNC(=O)[C@H]1CC(=O)N[C@H](CO)C(=O)N[C@H](Cc2ccc(O)cc2)C(=O)N[C@H](CC(N)=O)C(=O)NCC(=O)N[C@H](CC(N)=O)C(=O)N[C@H](CO)C(=O)N[C@H](CC(N)=O)C(=O)N1`: the MIC in experiment [2] was 100 µg/mL (≈ 98.1 µM); in experiment [3], 200 µg/mL (≈ 196 µM). Moreover, the outcome in experiment [1] was inactive.

In the case of `CCCCCCCCNC(=O)[C@H]1CC(=O)N[C@H](CO)C(=O)N[C@H](Cc2ccc(O)cc2)C(=O)N[C@H](CC(N)=O)C(=O)NCC(=O)N[C@@H](CC(N)=O)C(=O)N[C@@H](CO)C(=O)N[C@@H](CC(N)=O)C(=O)N1`, in experiment [1], the result was inactive.

Turning to `CCCCCCCCCCCCNC(=O)[C@H](CC(=O)N[C@H](CO)C(=O)N[C@H](Cc1ccc(O)cc1)C(=O)N[C@H](CC(N)=O)C(=O)NCC(=O)N[C@@H](CC(N)=O)C(=O)O)NC(=O)[C@H](CC(N)=O)NC(=O)[C@@H](N)CO`, the outcome in experiment [1] was inactive.

Take `CCCCCCCCCCCCNC(=O)[C@H]1CC(=O)N[C@H](CO)C(=O)N[C@H](Cc2ccc(O)cc2)C(=O)N[C@H](CC(N)=O)C(=O)NCC(=O)N[C@H](CC(N)=O)C(=O)N[C@@H](CO)C(=O)N[C@H](CC(N)=O)C(=O)N1`: the MIC in experiment [2] is 400 µg/mL (≈ 392 µM); in experiment [3], 200 µg/mL (≈ 196 µM). Further, the outcome in experiment [1] was inactive.

In the case of `CCCCCCCCCCCCNC(=O)[C@H](CC(=O)N[C@H](CO)C(=O)N[C@H](Cc1ccc(O)cc1)C(=O)N[C@H](CC(N)=O)C(=O)O)NC(=O)[C@H](CC(N)=O)NC(=O)[C@H](CO)NC(=O)[C@H](CC(N)=O)NC(=O)CN`, the result in experiment [1] was inactive.

Turning to `CCCCCCCCCCCCNC(=O)[C@@H]1CC(=O)N[C@H](CO)C(=O)N[C@H](Cc2ccc(O)cc2)C(=O)N[C@H](CC(N)=O)C(=O)NCC(=O)N[C@H](CC(N)=O)C(=O)N[C@@H](CO)C(=O)N[C@@H](CC(N)=O)C(=O)N1`, the outcome in experiment [1] was inactive.

Turning to `CCCCCCCCCCCCCCCCNC(=O)[C@H]1CC(=O)N[C@H](CO)C(=O)N[C@H](Cc2ccc(O)cc2)C(=O)N[C@H](CC(N)=O)C(=O)NCC(=O)N[C@@H](CC(N)=O)C(=O)N[C@@H](CO)C(=O)N[C@@H](CC(N)=O)C(=O)N1`, the outcome in experiment [1] was inactive.

For the molecule `CCCCCCCCCCCCNC(=O)[C@H](CC(=O)N[C@H](CO)C(=O)O)NC(=O)[C@H](CC(N)=O)NC(=O)[C@H](CO)NC(=O)[C@H](CC(N)=O)NC(=O)CNC(=O)[C@@H](CC(N)=O)NC(=O)[C@H](N)Cc1ccc(O)cc1`, the result in experiment [1] was inactive.

In the case of `CCCCCCCCCCCCNC(=O)[C@H]1CC(=O)N[C@H](CO)C(=O)N[C@H](Cc2ccc(O)cc2)C(=O)N[C@H](CC(N)=O)C(=O)NCC(=O)N[C@H](CC(N)=O)C(=O)N[C@H](CO)C(=O)N[C@@H](CC(N)=O)C(=O)N1`, the values for the MIC in experiment [2] and in experiment [3] were 100 µg/mL (≈ 98.1 µM) and 200 µg/mL (≈ 196 µM), respectively. In addition, the result in experiment [1] was inactive.

Consider `CCCCCCCCCCCCNC(=O)[C@H](CC(=O)N[C@H](CO)C(=O)N[C@H](Cc1ccc(O)cc1)C(=O)N[C@H](CC(N)=O)C(=O)NCC(=O)N[C@@H](CC(N)=O)C(=O)N[C@@H](CO)C(=O)O)NC(=O)[C@@H](N)CC(N)=O`, for which, in experiment [1], the result was inactive.
